# Screening results deposited in PubChem BioAssay by several laboratories.
# ADAM10 inh: ADAM10 inhibition, QFRET primary screen; 370,000 compounds, 0.62% hits; O14672; inhibition, % at 7 µM; recombinant ADAM10, EDANS/DABCYL FRET peptide cleavage, 3 h;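 active = inhibition above a per-campaign cutoff equal to the mean of compounds falling between control-based bounds plus 3 SD, cut at about 20% in these data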
# ADAM17 inh: inhibits human ADAM17; 370,000 compounds, 0.83% hits; recombinant ADAM17, EDANS/DABCYL FRET peptide cleavage; inhibition, % at 6.95 µM; AID 720648;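 active = inhibition above the mean of compounds lying between control limits plus 3 SD, set per campaign, cut at about 8.5% in these data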
# Target sequence (P78536 215-824 limits assumed): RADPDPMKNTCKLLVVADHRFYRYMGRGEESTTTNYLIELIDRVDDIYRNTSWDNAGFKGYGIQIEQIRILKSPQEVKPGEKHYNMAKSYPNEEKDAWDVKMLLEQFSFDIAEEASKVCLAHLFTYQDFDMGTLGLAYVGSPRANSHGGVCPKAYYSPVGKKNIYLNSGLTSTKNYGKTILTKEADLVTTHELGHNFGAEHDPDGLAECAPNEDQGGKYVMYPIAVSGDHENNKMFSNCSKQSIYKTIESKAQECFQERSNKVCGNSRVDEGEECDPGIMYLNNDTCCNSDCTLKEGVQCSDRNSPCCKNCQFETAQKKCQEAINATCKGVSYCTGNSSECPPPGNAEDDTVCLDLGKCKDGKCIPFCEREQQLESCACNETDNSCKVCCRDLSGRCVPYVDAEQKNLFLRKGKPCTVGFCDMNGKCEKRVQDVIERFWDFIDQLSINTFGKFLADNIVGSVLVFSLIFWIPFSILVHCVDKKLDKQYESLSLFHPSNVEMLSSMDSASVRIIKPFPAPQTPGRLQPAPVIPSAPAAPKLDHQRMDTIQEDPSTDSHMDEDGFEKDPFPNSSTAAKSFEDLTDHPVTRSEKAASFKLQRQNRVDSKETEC
# DDE Tn6 FP inh: inhibitors of Tn6 peptide binding to human fibrin DD(E); P02675; Fibrin DD(E) TRITC-Tn6 fluorescence polarization displacement; inhibition, % at 8.3 µM; 370,000 compounds, 0.21% hits; AID 720509;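 active = inhibition above a per-campaign cutoff: mean of compounds within control limits plus 3 SD, cut at about 15% in these data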
# MT1-MMP act inh: inhibitors of human MT1-MMP activation; P50281; 360,000 compounds, 0.061% hits; GFP/RFP ratio change, % at 20 µM; HT1080 RFP-PRO-GFP cells, GFP/RFP ratio fluorescence, overnight; percent of plate control window, DMSO zero;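 active = GFP/RFP ratio change of at least 30% with cell ATP level not reduced by more than half and red fluorescence within 50% of control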
#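 Assay system: HT1080 cells carrying an RFP-PRO-GFP reporter | Dosing: Single dose of 20 µM compound, 1% DMSO final | Incubation: Cells overnight before dosing, compound overnight, 37 °C, 5% CO2 | Evaluation: GFP/RFP fluorescence ratio | Control set: DMSO and RFP-L50D-GFP cell wells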
# Tn7 DDE FP: inhibitors of Tn7 peptide binding to human fibrin DD(E). AID 720508. FP displacement of FITC-Tn7 peptide from fibrin DD(E); 0% = median of compound wells per plate. 370,000 compounds, 0.13% hits. P02675. inhibition, % at 8.3 µM;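 active = inhibition above the mean of compounds falling within the control limits plus 3 SD of them, cut at about 14% in these data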
#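 Test system – human fibrin DD(E) · Times – 10 min preincubation, 3 h with tracer, room temperature · Detection – fluorescence polarization of the labelled Tn7 tracer · Measure – percent inhibition normalized to high-control wells · Benchmarks – high control wells with 10 µM unlabelled Aha-Tn7 peptide (full inhibition) · Repeats – singlicate testing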
# Tn7 DDE conf: confirmation of inhibitors of Tn7 binding to human fibrin DD(E). AID 720628. shares compounds with Tn7 DDE FP. FP displacement of TRITC-Tn7 peptide from DD(E); 0% set at plate's compound-well median. 460 compounds, 5% hits. inhibition, % at 8.3 µM;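 active = inhibition above the campaign cutoff, the mean of compounds within control limits plus 3 SD, cut at about 14% in these data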;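 note: displacers lower polarization since freed probe rises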
# DDE Tn7 FP ctr: counter-screen for inhibitors of Tn7 peptide binding to fibrin DD(E). TRITC-Tn7 probe displacement, fluorescence polarization. AID 720633. inhibition, % at 8.3 µM. 460 compounds, 3% hits. shares compounds with Tn7 DDE FP;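 active = inhibition above the cutoff, the mean of compounds lying between the control bounds plus 3 SD of those compounds, cut at about 17% in these data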
# Tn6 DDE ctr: counter-screen hit for Tn6 peptide-fibrin DD(E) binding disruption. AID 720621. 680 compounds, 2% hits. TRITC-Tn6 fluorescence polarization displacement; 0% = median of compound wells, not DMSO. shares compounds with DDE Tn6 FP inh. inhibition, % at 8.3 µM;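 active = inhibition above the mean of test compounds lying between the control limits plus 3 SD of those, cut at about 14% in these data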
# Tn6 DDE conf: confirmation of inhibitors of Tn6 binding to human fibrin DD(E); shares compounds with DDE Tn6 FP inh; FP displacement of TRITC-Tn6 peptide from DD(E); 0% = per-plate median of test wells; inhibition, % at 8.3 µM; 680 compounds, 10% hits;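 active = inhibition above the mean of compounds lying within the control limits plus 3 SD, cut at about 16% in these data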
# ADAM10 counter: counter-screen for ADAM17 exosite inhibitors: inhibitors of human ADAM10 | 2,900 compounds, 47% hits | shares compounds with ADAM17 inh | inhibition, % at 6.95 µM | recombinant ADAM10, EDANS/DABCYL FRET peptide cleavage, 3 h;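 active = mean inhibition over the triplicate runs exceeds the activity threshold set in the earlier primary screen, cut at about 20% in these data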
# ADAM17 confirm: human ADAM17 inhibition, confirmation | shares compounds with ADAM17 inh | recombinant ADAM17, EDANS/DABCYL QFRET peptide cleavage | inhibition, % at 6.95 µM | 2,900 compounds, 65% hits | AID 743257;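 active = mean inhibition across replicates above the hit cutoff set in the primary screen, cut at about 8.5% in these data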
# A number is an active result; 0 = inactive; - = not tested or not shown; + = active, no number. The list is not random: actives were taken first. Their share in the collection is about 1.6%.
SMILES,ADAM10 inh,ADAM17 inh,DDE Tn6 FP inh,MT1-MMP act inh,Tn7 DDE FP,Tn6 DDE ctr,Tn6 DDE conf,others
COc1cc(/C=C2\C(=O)N(c3ccc(NC(C)=O)cc3)N=C2c2ccccc2)ccc1O,0,0,0,0,0,-,-,
O=C1c2ccccc2-c2onc3ccc(N4CCCC4)c1c23,0,0,100,0,32,0,93,Tn7 DDE conf=0;DDE Tn7 FP ctr=93
CC(C)c1ccc(N2C(=O)/C(=C/N(C)C)SC2=S)cc1,0,0,43,0,0,0,0,
CC(C)CC1C(=O)N(Cc2cn(CCC3OCCO3)nn2)CCS(=O)(=O)N1Cc1ccc(-c2ccccc2)cc1 (configuration not stated),0,0,0,0,0,-,-,
C[C@@]12C(C[C@H](O)[C@@]34C[C@@H](CCC13)[C@@H](CO)C4=O)[C@](C)(C(=O)O)CC[C@@H]2O (some centres not stated),0,0,21,0,0,0,0,
Cc1ccc2c(c1)[C@H]1[C@H](CO2)[C@H](c2ccccc2)[C@]2(C)C(=O)N(Cc3ccc(F)cc3)CC(=O)N12,0,0,0,0,27,-,-,Tn7 DDE conf=14;DDE Tn7 FP ctr=0
CC1N(C)c2cc(NC(=O)c3ccco3)ccc2C1(C)C (configuration not stated),0,0,+,0,0,0,0,
O=C(Oc1ccc(N(Cc2cccs2)C2=NS(=O)(=O)c3ccccc32)cc1)c1ccc(Cl)cc1,0,0,17,0,0,0,0,
CCC(CC)C(=O)Nc1cccc(C(=O)Nc2ccc(S(=O)(=O)Nc3ccc(C)cc3)cc2)c1,0,8.8,18.7,0,0,0,0,ADAM10 counter=21.9;ADAM17 confirm=16.5
C[C@@H]1CN([C@@H](C)CO)C(=O)CCCn2cc(nn2)CO[C@H]1CN(C)C(=O)c1ccncc1,0,0,0,-,0,-,-,
COc1ccc(CNC(=O)C[C@H]2C[C@H](C(=O)N3CCOCC3)[C@@]3(CCC4CCCC4)c4[nH]c5cc(-c6ccco6)ccc5c4CCN3C2=O)cc1OC,0,0,16,0,0,0,0,
COc1ccc2ccccc2c1C(O)c1nccn1C (configuration not stated),0,0,17,0,33,17,0,Tn7 DDE conf=17;DDE Tn7 FP ctr=0
COc1ccc(NC(=O)C2C(c3ccccc3)C2(Cl)Cl)cc1 (configuration not stated),0,0,0,0,0,-,-,
CC(=O)N(C)c1ccc(N=Nc2c(C)[nH]n(-c3ccccc3)c2=O)cc1,0,0,0,0,0,-,-,
COC(=O)N/N=C\c1cc2c(cc1Br)OCO2,0,0,17,0,0,0,0,
CCCCOCCCNC(=O)C[C@H]1C[C@@]2(C(=O)OC)C(=C[C@H](C(C)C)O[C@@H]2C2CC2)N(Cc2ccc3c(c2)OCO3)C1=O,0,0,0,-,0,-,-,
CNc1nc(Cl)c(SC)c(NCc2cccc(OC)c2)n1,0,0,17,0,0,0,0,
N=c1c2c(-c3ccccc3)c(-c3ccccc3)n(CCc3ccccc3)c2ncn1C1CCC(O)CC1 (configuration not stated),0,0,0,-,0,-,-,
COc1ccc(Nc2c(-c3ccc(F)cc3)nc3nc(C)cc(C)n23)cc1,0,0,17,0,0,0,0,
COc1ccc(CCC(=O)Nc2nc3c(s2)CN(C)CC3)cc1OC,0,0,83,0,0,0,0,
Cc1ccc(S(=O)(=O)N2CCN(c3nc(C)c4c(c3C#N)CC(C)(C)OC4)CC2)cc1,0,0,16,0,0,0,0,
COc1ccc(Cl)cc1NC(=O)COC(=O)CCNC(C)=O,0,0,17,0,0,0,0,
CCN(CC)CCN(C(=O)CCOc1ccccc1)c1nc2ccc(F)cc2s1,0,0,16,0,0,0,0,
CC(C)C(=O)N[C@H]1[C@H](O)CCC[C@]12C(=O)N(Cc1ccccc1)c1ccccc12,0,0,0,-,0,-,-,
COc1ccc(S[C@]2(C(=O)N3CCCC3)CC(=O)N(C(=O)C3CC3)[C@@H]2c2ccc(OC)cc2)cc1,0,0,0,-,0,-,-,
SMILES,ADAM10 inh,ADAM17 inh,DDE Tn6 FP inh,MT1-MMP act inh,Tn7 DDE FP,Tn6 DDE ctr,Tn6 DDE conf,others
CCOC(=O)[C@@]12CCCC3=C1N(CCC3)C(=O)[C@H]2CC(=O)NCc1cccc2ccccc12,0,0,0,-,0,-,-,
Cc1ccc(NC(=S)NNC(=O)CSc2nc3ccccc3c(=O)n2-c2ccc(Cl)cc2)cc1,0,0,0,-,0,-,-,
CC1CCC2(CC1)NC(=O)N(CC(=O)NCc1ccc(Cl)cc1)C2=O (configuration not stated),0,0,0,0,0,-,-,
O=C(O)CCCNc1cc(N2CCN(C(=O)c3ccco3)CC2)c2noc3c2c1C(=O)c1ccccc1-3,0,0,32,0,0,0,58,
COC(=O)[C@]12C[C@H](CC(=O)NCc3ccc(C)o3)C(=O)N(CCC3=CCCCC3)C1=C[C@H](C1CCCC1)O[C@@H]2C,0,0,0,-,0,-,-,
CC1(C)CC(=O)C(C=Nc2ccc(C(=O)c3ccccc3)cc2N=CC2=C(O)CC(C)(C)CC2=O)=C(O)C1,0,0,19,0,14,0,0,Tn7 DDE conf=0;DDE Tn7 FP ctr=0
COc1cc(OC)c(C2C(C(=O)N3CCOCC3)=C(C)NC3=C2C(=O)CC(C)(C)C3)cc1OC (configuration not stated),0,0,17,0,0,0,0,
C(=C\c1ccccc1)/CSc1nnc(Cc2cccs2)n1-c1ccccc1,0,0,0,-,0,-,-,
NS(=O)(=O)c1ccc(NS(=O)(=O)c2ccc(NC(=O)c3ccc(-c4ccccc4)cc3)cc2)cc1,0,0,32,0,0,0,17,
CCN1C=C(C(=O)OC)C(c2cccc(OC)c2OC)C(C(=O)OC)=C1,0,0,17,0,0,0,0,
C=CC[C@@H](CC(=O)N[C@@H](CO)Cc1ccccc1)C(=O)N[C@@H](COC(=O)[C@@H](CC=C)Cc1ccc(F)cc1)Cc1c[nH]c2ccccc12,0,0,0,0,0,-,-,
CCNc1ccc2noc3c2c1C(=O)c1ccccc1-3,0,9.0,+,0,17,53,93,Tn7 DDE conf=53;DDE Tn7 FP ctr=93;ADAM10 counter=0;ADAM17 confirm=0
COC(=O)CC1(C(=O)OC)Nc2cc(Cl)c(Cl)cc2S(=O)(=O)N1O (configuration not stated),0,0,124,0,88,60,58,Tn7 DDE conf=60;DDE Tn7 FP ctr=58
